Tests used:
Collagenase 3 = Collagenase 3 (Homo sapiens, UniProt P45452); test: Inhibition of human MMP13 using Mca-PQGL-(3-[2, 4-dinitrophenyl]-L-2, 3-diaminopropionyl)-AR-OH as substrate after 2 to 4 hrs by fluorescence assay
[1] = target: Matrix metalloproteinase-14 (Homo sapiens, UniProt P50281); test: Inhibition of human MMP14 using Mca-PQGL-(3-[2, 4-dinitrophenyl]-L-2, 3-diaminopropionyl)-AR-OH as substrate after 2 to 4 hrs by fluorescence assay
Stromelysin-1 = Stromelysin-1 (Homo sapiens, UniProt P08254); test: Inhibition of human MMP3 using Mca-PQGL-(3-[2, 4-dinitrophenyl]-L-2, 3-diaminopropionyl)-AR-OH as substrate after 2 to 4 hrs by fluorescence assay
Stromelysin-1, sequence (P08254 whole entry): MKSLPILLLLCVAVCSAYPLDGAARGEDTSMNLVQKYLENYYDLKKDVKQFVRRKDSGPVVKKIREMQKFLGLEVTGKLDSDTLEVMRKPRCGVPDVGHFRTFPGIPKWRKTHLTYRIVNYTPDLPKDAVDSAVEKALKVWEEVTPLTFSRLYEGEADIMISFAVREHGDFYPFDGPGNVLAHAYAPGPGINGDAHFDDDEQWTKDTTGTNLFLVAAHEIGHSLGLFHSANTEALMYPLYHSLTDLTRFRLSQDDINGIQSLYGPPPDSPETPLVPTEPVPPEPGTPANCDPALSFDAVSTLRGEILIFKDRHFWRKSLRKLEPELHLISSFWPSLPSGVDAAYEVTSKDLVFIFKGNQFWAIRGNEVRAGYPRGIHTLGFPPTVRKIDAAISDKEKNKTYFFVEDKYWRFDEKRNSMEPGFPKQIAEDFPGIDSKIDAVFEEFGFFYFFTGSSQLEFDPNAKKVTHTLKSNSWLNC

[2] = target: T1, A disintegrin and metalloproteinase with thrombospondin motifs 5 (Homo sapiens, UniProt Q9UNA0); test: Inhibition of human ADAMTS5 using VQTVTWPDMELPLPRNITEGEARGSVILTVKPIFEVSPSPLKG peptide as substrate after 3 hrs by Alphascreen assay
T1 sequence (Q9UNA0 whole entry): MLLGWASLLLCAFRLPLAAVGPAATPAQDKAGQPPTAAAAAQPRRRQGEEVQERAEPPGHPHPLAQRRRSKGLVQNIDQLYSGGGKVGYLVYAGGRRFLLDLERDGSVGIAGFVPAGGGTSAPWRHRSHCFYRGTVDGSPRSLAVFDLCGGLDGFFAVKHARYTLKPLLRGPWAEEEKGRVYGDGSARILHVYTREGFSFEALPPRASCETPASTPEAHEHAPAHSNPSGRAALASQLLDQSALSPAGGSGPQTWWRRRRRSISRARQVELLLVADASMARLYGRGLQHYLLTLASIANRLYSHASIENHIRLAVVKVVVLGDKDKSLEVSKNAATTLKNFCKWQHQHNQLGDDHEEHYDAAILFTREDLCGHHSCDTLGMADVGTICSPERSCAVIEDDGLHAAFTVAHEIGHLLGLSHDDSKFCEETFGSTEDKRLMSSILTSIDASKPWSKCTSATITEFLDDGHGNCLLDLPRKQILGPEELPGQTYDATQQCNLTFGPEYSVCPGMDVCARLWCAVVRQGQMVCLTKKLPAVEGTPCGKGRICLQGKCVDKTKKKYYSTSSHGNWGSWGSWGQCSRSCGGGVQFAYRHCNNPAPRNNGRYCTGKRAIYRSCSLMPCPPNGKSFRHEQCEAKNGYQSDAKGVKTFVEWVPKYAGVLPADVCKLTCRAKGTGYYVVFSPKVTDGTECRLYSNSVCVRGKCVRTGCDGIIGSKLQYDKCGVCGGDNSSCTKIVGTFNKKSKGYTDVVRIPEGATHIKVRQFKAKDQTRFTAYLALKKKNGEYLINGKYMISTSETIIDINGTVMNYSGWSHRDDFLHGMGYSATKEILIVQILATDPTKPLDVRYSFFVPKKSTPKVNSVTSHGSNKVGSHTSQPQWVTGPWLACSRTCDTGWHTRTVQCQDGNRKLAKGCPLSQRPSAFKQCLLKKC

Rattus norvegicus [3] = test: Drug metabolism in po or iv dosed bile-duct cannulated rat assessed as glutathione conjugation by HPLC-MS analysis; format: ADME, organism-based; details: in vivo
[4] = target: 72 kDa type IV collagenase (Homo sapiens, UniProt P08253); test: Inhibition of human MMP2 using Mca-PQGL-(3-[2, 4-dinitrophenyl]-L-2, 3-diaminopropionyl)-AR-OH as substrate after 2 to 4 hrs by fluorescence assay
72 kDa type IV collagenase, sequence (P08253 whole entry): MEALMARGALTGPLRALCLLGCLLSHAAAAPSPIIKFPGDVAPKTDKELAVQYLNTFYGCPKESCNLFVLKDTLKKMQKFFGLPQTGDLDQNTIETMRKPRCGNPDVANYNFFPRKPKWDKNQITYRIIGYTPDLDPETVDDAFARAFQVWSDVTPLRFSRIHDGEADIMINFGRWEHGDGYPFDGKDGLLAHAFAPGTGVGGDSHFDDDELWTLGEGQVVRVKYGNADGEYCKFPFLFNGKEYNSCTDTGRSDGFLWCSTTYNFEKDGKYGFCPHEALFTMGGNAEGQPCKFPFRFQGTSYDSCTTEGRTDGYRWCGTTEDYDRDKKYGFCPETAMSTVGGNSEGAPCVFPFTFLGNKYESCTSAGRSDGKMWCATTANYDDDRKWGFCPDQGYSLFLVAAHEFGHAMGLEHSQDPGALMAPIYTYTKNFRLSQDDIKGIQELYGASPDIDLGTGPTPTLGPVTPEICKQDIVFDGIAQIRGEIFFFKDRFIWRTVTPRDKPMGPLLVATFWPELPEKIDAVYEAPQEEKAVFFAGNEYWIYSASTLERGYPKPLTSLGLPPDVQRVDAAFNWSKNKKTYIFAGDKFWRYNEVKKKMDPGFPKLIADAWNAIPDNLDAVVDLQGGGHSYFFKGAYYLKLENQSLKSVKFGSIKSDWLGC

[5] = target: T1, A disintegrin and metalloproteinase with thrombospondin motifs 5; test: Inhibition of human ADAMTS5 using VQTVTWPDMELPLPRNITEGEARGSVILTVKPIFEVSPSPLKG peptide as substrate after 3 hrs in the presence of 50% Lewis rat plasma by Alphascreen assay
[6] = target: T2, A disintegrin and metalloproteinase with thrombospondin motifs 4 (Homo sapiens, UniProt O75173); test: Inhibition of human ADAMTS4 using VQTVTWPDMELPLPRNITEGEARGSVILTVKPIFEVSPSPLKG peptide as substrate after 3 hrs by Alphascreen assay
T2 sequence (O75173 whole entry): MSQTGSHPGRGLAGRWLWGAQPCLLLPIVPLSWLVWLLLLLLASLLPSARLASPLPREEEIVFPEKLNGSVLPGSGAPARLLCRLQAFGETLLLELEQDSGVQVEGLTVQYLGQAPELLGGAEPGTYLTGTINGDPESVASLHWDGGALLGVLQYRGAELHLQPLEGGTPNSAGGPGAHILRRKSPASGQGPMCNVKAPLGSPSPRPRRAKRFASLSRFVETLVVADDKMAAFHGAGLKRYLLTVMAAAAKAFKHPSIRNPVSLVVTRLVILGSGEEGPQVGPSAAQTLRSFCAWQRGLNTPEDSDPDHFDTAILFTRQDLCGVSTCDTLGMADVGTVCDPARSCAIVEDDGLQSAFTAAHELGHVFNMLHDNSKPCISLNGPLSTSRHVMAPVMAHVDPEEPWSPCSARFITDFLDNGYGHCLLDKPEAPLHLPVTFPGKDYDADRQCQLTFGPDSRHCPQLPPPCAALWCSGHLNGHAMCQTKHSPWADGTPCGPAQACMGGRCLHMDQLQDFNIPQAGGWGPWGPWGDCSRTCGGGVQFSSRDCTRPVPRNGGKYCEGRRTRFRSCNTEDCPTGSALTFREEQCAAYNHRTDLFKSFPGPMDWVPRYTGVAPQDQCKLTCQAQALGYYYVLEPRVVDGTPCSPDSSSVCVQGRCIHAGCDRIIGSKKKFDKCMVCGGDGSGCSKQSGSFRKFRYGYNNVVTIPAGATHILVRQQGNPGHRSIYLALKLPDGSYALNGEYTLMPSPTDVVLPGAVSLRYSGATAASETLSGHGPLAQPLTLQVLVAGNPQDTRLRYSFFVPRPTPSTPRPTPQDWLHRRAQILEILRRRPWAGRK

[7] = target: Macrophage metalloelastase (Homo sapiens, UniProt P39900); test: Inhibition of human MMP12 using Mca-PQGL-(3-[2, 4-dinitrophenyl]-L-2, 3-diaminopropionyl)-AR-OH as substrate after 2 to 4 hrs by fluorescence assay
Macrophage metalloelastase, sequence (P39900 whole entry): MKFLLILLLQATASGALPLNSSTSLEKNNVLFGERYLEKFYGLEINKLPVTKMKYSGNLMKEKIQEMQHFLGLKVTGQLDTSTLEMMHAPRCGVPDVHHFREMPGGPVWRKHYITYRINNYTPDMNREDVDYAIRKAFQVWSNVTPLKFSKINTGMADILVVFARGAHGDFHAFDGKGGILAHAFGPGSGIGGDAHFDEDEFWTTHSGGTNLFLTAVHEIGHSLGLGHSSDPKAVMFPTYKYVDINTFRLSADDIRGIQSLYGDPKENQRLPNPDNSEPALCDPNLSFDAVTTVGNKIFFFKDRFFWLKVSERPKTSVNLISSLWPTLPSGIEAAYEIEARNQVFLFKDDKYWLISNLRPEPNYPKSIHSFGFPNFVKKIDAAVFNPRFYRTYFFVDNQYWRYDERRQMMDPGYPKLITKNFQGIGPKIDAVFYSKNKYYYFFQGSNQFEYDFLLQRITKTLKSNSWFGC

[8] = Half life in rat at 1 mg/kg, iv; format: ADME, organism-based; details: in vivo
[9] = Cmax in rat at 10 mg/kg, po; format: ADME, organism-based; parameters: dose 10 mg/kg, route oral; details: in vivo
[10] = Half life in rat at 10 mg/kg, po; format: ADME, organism-based; details: in vivo
[11] = Plasma concentration in rat at 1 mg/kg, iv measured at 12 hrs post dose; format: ADME, organism-based
[12] = Volume of distribution in rat at 1 mg/kg, iv; format: ADME, organism-based; details: in vivo
[13] = Plasma concentration in rat at 10 mg/kg, po measured at 12 hrs post dose; format: ADME, organism-based
[14] = Oral bioavailability in rat at 10 mg/kg; format: ADME, organism-based; details: in vivo
Rattus norvegicus [15] = test: (§1) Antiarthritic activity in MIA-induced osteoarthritis Lewis rat model assessed as decrease in aggrecan degradation products by measuring ARGNV levels in synovial fluid at 75 mg/kg, po bid starting on day 3 post MIA induction measured at 4 hrs post single oral dose on day 7 by ELISA relative to control; format: functional; parameters: scale not given: the % may be the effect or the level left
In short: (§2)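 Male Lewis rats aged 7-8 weeks received 3 mg freshly prepared MIA (sodium salt) in 0.9% saline intra-articularly into the right knee on day 0, with saline alone in the left knee. Inhibitor or vehicle (1% hydroxyethyl cellulose, 0.25% Tween 80, 0.05% antifoam) was given PO BID from day 3, with a single dose on day 7. Knees were saline-lavaged 4 h later, and aggrecan fragments were quantified by ELISA.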

[16] = Clearance in rat at 1 mg/kg, iv; format: ADME, organism-based; details: in vivo
[17] = AUC (0 to 24 hrs) in rat at 1 mg/kg, iv; format: ADME, organism-based; parameters: time < 24 hr, dose 1 mg/kg, route intravenous; details: in vivo
In short: (§3)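 Rat plasma pharmacokinetics after IV dosing at 1 mg/kg or oral dosing at 10 mg/kg. Plasma concentrations were followed to 24 h.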

[18] = Tmax in rat at 10 mg/kg, po; format: ADME, organism-based; details: in vivo
Rattus norvegicus [19] = test: as §1, with “10” for “75”; format: functional; parameters: scale not given: the % may be the effect or the level left; in short: as §2
[20] = Cmax in rat at 1 mg/kg, iv; format: ADME, organism-based; parameters: dose 1 mg/kg, route intravenous; details: in vivo
Rattus norvegicus [21] = test: as §1, with “30” for “75”; format: functional; parameters: scale not given: the % may be the effect or the level left; in short: as §2
[22] = AUC (0 to 24 hrs) in rat at 10 mg/kg, po; format: ADME, organism-based; parameters: dose 10 mg/kg, time < 24 hr, route oral; details: in vivo; in short: as §3

O=C(CCc1ccc(C(F)(F)F)cc1)NC[C@@]1(C2CC2)NC(=O)NC1=O
IC50 (Collagenase 3): 320 nM
IC50 [1]: 3400 nM
IC50 (Stromelysin-1): 660 nM
IC50 [2]: 5 nM
Drug metabolism (Rattus norvegicus [3]): Metabolite_Notdetected
IC50 [4]: 310 nM
IC50 [5]: 52 nM
IC50 [6]: 4 nM
IC50 [7]: 5 nM

CC(C)[C@H](Cc1ccc(C(F)(F)F)cc1)C(=O)NC[C@@]1(C2CC2)NC(=O)NC1=O
Drug metabolism (Rattus norvegicus [3]): Metabolite_Notdetected

O=C1NC(=O)[C@](CNC(=O)c2cc3cc(C(F)(F)F)ccc3o2)(C2CC2)N1
IC50 [7]: 9 nM

C[C@]1(CNC(=O)COc2ccc(Cl)cc2)NC(=O)NC1=O
IC50 [7]: 70 nM

CC[C@H](Cc1ccc(C(F)(F)F)cc1)C(=O)NC[C@@]1(C2CC2)NC(=O)NC1=O
Drug metabolism (Rattus norvegicus [3]): Metabolite_Notdetected
IC50 [4]: 3000 nM

O=C1NC(=O)[C@](CNC(=O)[C@@H](Cc2ccc(C(F)(F)F)cc2)C2CC2)(C2CC2)N1
half-life [8]: 1.5 h
Cmax [9]: 6600 nM
half-life [10]: 2.6 h
concentration at 12 h [11]: < 5 nM
Vd [12]: 4.3 L/kg
concentration at 12 h [13]: 29 nM
bioavailability [14]: 100%
Activity (Rattus norvegicus [15]): 53%
IC50 (Stromelysin-1): > 100000 nM
clearance [16]: 33 mL/min/kg
Drug metabolism (Rattus norvegicus [3]): Metabolite_Notdetected
AUC(0-t) at 24 h [17]: 1.3 µM·h
Tmax [18]: 0.5 h
Activity (Rattus norvegicus [19]): 41%
Cmax [20]: 1600 nM
Activity (Rattus norvegicus [21]): 52%
AUC(0-t) at 24 h [22]: 22 µM·h

CC(C)(Cc1ccc(C(F)(F)F)cc1)C(=O)NC[C@@]1(C2CC2)NC(=O)NC1=O
Drug metabolism (Rattus norvegicus [3]): Metabolite_Notdetected

C[C@H](Cc1ccc(C(F)(F)F)cc1)C(=O)NC[C@@]1(C2CC2)NC(=O)NC1=O
Drug metabolism (Rattus norvegicus [3]): Metabolite_Notdetected

C[C@@]1(O)CCCN(S(=O)(=O)c2ccc(OCc3ccc(F)cc3Cl)cc2)[C@H]1C(=O)NO
Drug metabolism (Rattus norvegicus [3]): Metabolite_Notdetected
Activity (Rattus norvegicus [21]): 50%
IC50 [7]: < 1 nM

C[C@@H](Cc1ccc(C(F)(F)F)cc1)C(=O)NC[C@@]1(C2CC2)NC(=O)NC1=O
IC50 (Collagenase 3): 340 nM
IC50 [1]: 1600 nM
IC50 (Stromelysin-1): 2000 nM
Drug metabolism (Rattus norvegicus [3]): Metabolite_Notdetected
IC50 [4]: 280 nM
IC50 [7]: 7 nM
